Assay outcomes deposited in PubChem by Johns Hopkins Ion Channel Center.
KCNQ1 act – human KCNQ1 channel potentiation or activation; CHO-K1 KCNQ1, thallium flux FluxOR fluorescence; active compounds read high; B-score at 10 µM; AID 2648; P51787; 310,000 tested, 0.35% active;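 active means fluorescence ratio B-score, a plate-corrected score, at least three library SD, with initial intensity B-score within 5 SD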
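Schedule – 37 °C overnight plating, 90-min dark dye load, 20-min compound pretreatment · System – stable KCNQ1 CHO-K1 line · Probe or stimulus – thallium- and potassium-containing depolarizing buffer · Measured by – kinetic FluxOR fluorescence, 10 s baseline plus 110 s post-stimulus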
KCNK9 block – inhibitors of human KCNK9 two-pore domain potassium channel; Q9NPC2; 310,000 tested, 1.2% active; B-score at 10 µM; HEK293 KCNK9, FluxOR thallium flux fluorescence; active compounds read low;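 active means ratio B-score over 3 SD below the library mean, with starting fluorescence within 5 SD of its mean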;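 further: negative B-score means less thallium flux so channel inhibition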
KCNK3 inh – human KCNK3 channel inhibition, primary screen | 340,000 tested, 0.84% active | AID 602410 | CHO-KCNK3 thallium flux, FluxOR fluorescence; active compounds read low | B-score at 10 µM;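 active means B-score under library mean minus 4 SD, starting fluorescence ratio at most library mean plus 5 SD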;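 further: more negative B-score means stronger inhibition of thallium flux through KCNK3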
Kir21 block – inhibitors of mouse Kir2.1 inward-rectifier potassium channel; P35561; HEK293-Kir2.1, FluxOR thallium flux fluorescence; active compounds read low; B-score at 10 µM; 310,000 tested, 0.85% active;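 active means fluorescence ratio B-score at or below minus 3 SD of library scores, with starting-brightness B-score within 2 SD, cut at about -4.2 in these data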;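 further: channel flux triggered by added potassium and thallium sulfate stimulus; B-score of peak minus minimum fluorescence over baseline after thallium stimulus; more negative B-score means stronger Kir2.1 block with less thallium influx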
Target sequence (P35561 whole entry, looked up): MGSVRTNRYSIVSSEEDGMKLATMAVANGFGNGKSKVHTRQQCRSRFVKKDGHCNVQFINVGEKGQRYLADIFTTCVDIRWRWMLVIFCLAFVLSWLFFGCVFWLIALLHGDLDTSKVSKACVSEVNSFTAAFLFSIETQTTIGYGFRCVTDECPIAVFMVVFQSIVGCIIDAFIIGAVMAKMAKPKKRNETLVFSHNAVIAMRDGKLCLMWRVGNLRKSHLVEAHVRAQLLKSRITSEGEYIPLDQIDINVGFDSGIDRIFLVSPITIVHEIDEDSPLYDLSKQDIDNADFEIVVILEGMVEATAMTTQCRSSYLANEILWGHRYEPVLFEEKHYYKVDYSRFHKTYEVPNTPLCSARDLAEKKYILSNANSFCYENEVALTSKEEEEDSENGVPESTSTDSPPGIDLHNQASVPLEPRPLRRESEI
hERG protect – hERG (human) protection from proarrhythmic block. Q12809. 310,000 tested, 0.51% active. CHO-hERG, FluxOR thallium flux, dofetilide IC70 present. activation (rescue from dofetilide block), less the hit threshold, % at 10 µM;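 active means activation above the mean of controls blocked by dofetilide plus 5 SD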;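 further: thallium influx through hERG after potassium depolarization seen as dye fluorescence rise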
KCNQ1 inh – human KCNQ1 channel inhibition; CHO-K1 KCNQ1, FluxOR thallium flux fluorescence; active compounds read high; B-score at 10 µM; 310,000 tested, 1.3% active; AID 2642;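 active means compounds whose thallium flux B-score, printed positive for inhibition, exceeds three library SD while starting fluorescence stays within three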;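 further: channel opened by potassium depolarization with thallium stimulus after 20 min compound exposure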
KCNK3 inh conf – confirmation of human KCNK3 two-pore domain potassium channel inhibitors. ratio percent of control, % at 10 µM. shares compounds with KCNK3 inh. 2,400 tested, 99% active. CHO-KCNK3 thallium flux, FluxOR fluorescence; 0% buffer, 100% carvedilol maximal block;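 active means ratio percent of control, averaged over triplicates, above buffer control mean plus 5 SD, cut at about 64% in these data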;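 further: ratio is the fluorescence rise from min to max over baseline after thallium stimulus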
KCNK3 uninduced – counter-screen for KCNK3 inhibitors: effect in non-induced cells | AID 651747 | thallium flux ratio (lower = more inhibition) at 10 µM | shares compounds with KCNK3 inh | non-induced KCNK3 parental cells, FluxOR thallium flux; active compounds read low | 2,400 tested, 40% active;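 active means thallium flux ratio, averaged over three wells, more than 5 SD below the buffer control mean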;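 further: host cells are CHO cells without KCNK3 induction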
Of the large screens only hits and unclear results are named; the others gave an inactive call (follow-up assays come after a bar, where shown). Sampled rows, rich in hits. Any-hit rate of the full collection: about 3.7%.

O=C(CSc1nnc(NC(=O)c2ccccc2F)s1)NCC1CCCO1 (stereo unspecified)	KCNK3 inh -8.81 | KCNK3 inh conf 86.0 | KCNK3 uninduced inactive
COCCN(C(=S)Nc1cc(C)cc(C)c1)C(C)c1ccco1 (stereo unspecified)	KCNK3 inh -9 | KCNK3 inh conf 85 | KCNK3 uninduced inactive
CCN1CCN(C(=O)c2ccc(N3CC4CC(C3)c3cccc(=O)n3C4)c(NC(=O)c3cc(OC)cc(OC)c3)c2)CC1 (stereo unspecified)	none
CCCCCCNS(=O)(=O)c1ccc(Cl)s1	KCNK3 inh -9.2 | KCNK3 inh conf 94 | KCNK3 uninduced inactive
CCCCC(=O)Nc1cccc(-c2cn3ccccc3n2)c1	KCNK3 inh -8.7 | KCNK3 inh conf 121 | KCNK3 uninduced 0.13
COc1ccc2c(C)cc(N3CCN(c4ccc(F)cc4)CC3)nc2c1	KCNK3 inh -9.53 | KCNK3 inh conf 114.3 | KCNK3 uninduced inactive
[O-]/C(=C(\C(=S)NCc1ccccc1)[n+]1ccccc1)c1ccc(Cl)cc1	none
CC(C)(C)c1ccc(C(=O)/C(C#N)=C/c2cccs2)cc1	KCNK3 inh -12, KCNQ1 inh 6 | KCNK3 inh conf 111 | KCNK3 uninduced inactive
C=C(CO)C1Cc2cc(C(C)=O)ccc2O1 (stereo unspecified)	none
CCNC(=O)CC1C(=O)N(c2ccccc2)C(=O)N1CCOC (stereo unspecified)	none
CCOC(=O)c1c(N)sc2c1CCSC2	KCNK3 inh -9.6 | KCNK3 inh conf 72 | KCNK3 uninduced inactive
Cc1ccccc1Nc1nc(N)nc(-c2oc3ccccc3c2C)n1	KCNK9 block -13.7, KCNK3 inh -10.2 | KCNK3 inh conf 116.7 | KCNK3 uninduced 0.158
O=C(CCSc1ccccc1)Nc1nc2c(s1)COc1ccccc1-2	KCNK3 inh -9.4 | KCNK3 inh conf 105 | KCNK3 uninduced inactive
Cc1noc(C)c1COc1ccccc1C(=O)NC1CCC(C)CC1 (stereo unspecified)	KCNK3 inh -10 | KCNK3 inh conf 106 | KCNK3 uninduced inactive
CCOCC(=O)Nc1ccc(S(=O)(=O)N2CCC(c3nc4ccccc4[nH]3)CC2)cc1	none
CN(C)Cc1c(O)ccc2[nH]cnc12	KCNK3 inh -10.3 | KCNK3 inh conf 79.7 | KCNK3 uninduced inactive
CCOc1cccc(-c2c(C(=O)N/N=C(\C)c3cccnc3)nnn2-c2nonc2N)c1	none
Cc1ccc(C(=O)COC(=O)CNC(=O)Cc2ccccc2)cc1[N+](=O)[O-]	none
O=C(Nc1nc(-c2ccc3c(c2)OCO3)cs1)C1COc2ccccc2O1 (stereo unspecified)	KCNK3 inh -11 | KCNK3 inh conf 109 | KCNK3 uninduced inactive
CCOC(=O)C1=C(C)N=C2c3ccccc3C(=O)C2C1c1ccccc1 (stereo unspecified)	KCNK3 inh -8.9 | KCNK3 inh conf 102 | KCNK3 uninduced inactive
Cc1ccccc1OCCCn1c(=O)sc2ccccc21	KCNK3 inh -9.6 | KCNK3 inh conf 94 | KCNK3 uninduced inactive
Cc1ccccc1NC1c2ccccc2C(=O)N1Cc1ccco1 (stereo unspecified)	KCNK3 inh -10.2 | KCNK3 inh conf 118.7 | KCNK3 uninduced 0.149
CCn1c2ccccc2c2nnc(SCc3ccccc3)nc21	KCNK9 block -6.6, KCNK3 inh -12 | KCNK3 inh conf 106 | KCNK3 uninduced inactive
C(=N\N(c1ccccc1)c1ccccc1)/c1ccccn1	KCNK3 inh -9.9 | KCNK3 inh conf 133 | KCNK3 uninduced 0.12
Cn1c(=O)c2c(ncn2CC(=O)Nc2nccs2)n(C)c1=O	none
O=C(COc1ccccc1)Nc1ccccc1N1CCCCC1	KCNK3 inh -10.5 | KCNK3 inh conf 127.7 | KCNK3 uninduced inactive
COc1ccc(NC(=O)c2ccc(-n3c(C)ccc3C)cc2)c(OC)c1	KCNK3 inh -8.77 | KCNK3 inh conf 124.0 | KCNK3 uninduced inactive
Cn1c(SCc2ccccc2Br)nc2ccccc2c1=O	KCNK3 inh -9 | KCNK3 inh conf 134 | KCNK3 uninduced inactive
CC(NC(=O)Nc1ccccc1Cl)c1ccc2c(c1)OCO2 (stereo unspecified)	none
CN(C(=O)Nc1ccc(Cl)cc1Cl)[C@H]1c2cc(Br)ccc2OC[C@H]1CO	KCNK3 inh -8.93 | KCNK3 inh conf 99.7 | KCNK3 uninduced inactive
CCOC(=O)CSc1nc2c(c(-c3ccc(C)o3)c1C#N)CCCC2	KCNK3 inh -9.32 | KCNK3 inh conf 97.7 | KCNK3 uninduced inactive
Cn1c(SCc2cccc(Br)c2)nc2ccccc2c1=O	KCNK3 inh -10 | KCNK3 inh conf 160 | KCNK3 uninduced 0.082
NN=C1c2ccccc2C(=O)C1C(=O)C(c1ccccc1)c1ccccc1 (stereo unspecified)	KCNK3 inh -14 (no result: KCNQ1 act, KCNK9 block, Kir21 block, hERG protect, KCNQ1 inh) | KCNK3 inh conf 138 | KCNK3 uninduced 0.097
CC(C)c1ccc(NC(=S)Nc2cccc3ccccc23)cc1	KCNK3 inh -8.9 | KCNK3 inh conf 105 | KCNK3 uninduced inactive
Cc1cc(NC(C)c2ccccc2)n2ncc(-c3ccccc3)c2n1 (stereo unspecified)	none
Nc1ccc(Cl)c(-c2nc3ncccc3o2)c1	KCNK3 inh -11 | KCNK3 inh conf 88 | KCNK3 uninduced inactive
O=C(NCCN1CCOCC1)/C(=C\c1ccc(Br)cc1)NC(=O)c1cccs1	none
CC(C)C[C@H](NC(=O)c1nc[nH]c1C(=O)NCC(=O)OC(C)(C)C)C(=O)OCc1ccccc1	none
O=C(c1ccccc1Br)N1CCC(c2nc3ccccc3s2)CC1	none
CCc1ccc(C2CC(c3ccc(C)cc3)n3nc(N)nc3N2)cc1 (stereo unspecified)	none (no result: KCNQ1 act, KCNK9 block, Kir21 block, hERG protect, KCNQ1 inh)
Nc1nonc1-n1nnc(C(=O)N/N=C/c2cc(Br)ccc2O)c1CNc1ccccc1	KCNK3 inh -10 | KCNK3 inh conf 82 | KCNK3 uninduced inactive
Cc1nn(Cc2ccc(C(=O)NN)o2)c(C)c1Cl	none
Cc1ccc2nc(NC(=O)CSc3nc(=O)n(CCN(C)C)c4c3CCCC4)sc2c1	none
CCN(CC)c1nc2ccccc2nc1C(C#N)C(=O)NCCCOC (stereo unspecified)	none
